The text below walks through data of ChEMBL document CHEMBL1828592, “Synthesis and anti-microbial activity of some 1- substituted amino-4,6-dimethyl-2-oxo-pyridine-3-carbonitrile derivatives” (2011).

The source made the active and inactive calls. The rule behind the calls is not given here.

In assay [1] the test system is Aspergillus fumigatus. The assay can be described thus: Antifungal activity against Aspergillus fumigatus RCMB 002003 at 30 ug/ml after 3 to 4 days by agar well diffusion method. The format is functional. As to conditions: read-out: IZ. The procedure, abridged:
(§1)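 Reference antifungal tested at 30 μg/mL, 100 μL per well, on Sabouraud dextrose agar spread with 0.1 mL of a fungal culture at about 10^5 CFU/mL. Wells were bottom-sealed with 0.8% soft agar. Incubated 30 °C, 3–4 days. Inhibition zone (mm) measured three times by caliper and averaged; mean ± SD.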
(In general: Agar diffusion results depend on both activity and mobility in agar.)

For assay [2], the system named is Syncephalastrum racemosum. Description: Antifungal activity against Syncephalastrum racemosum RCMB 005003 at 30 ug/ml after 3 to 4 days by agar well diffusion method. It counts as functional. As to conditions: read-out: IZ. Put shortly: as §1
In assay [3] the test system is Candida albicans. The assay can be described thus: Antifungal activity against Candida albicans RCMB 005002 at 30 ug/ml after 3 to 4 days by agar well diffusion method. It counts as functional. As to conditions: read-out: IZ. The procedure, abridged:
as §1

Assay [4] has as its system Geotrichum candidum. The assay can be described thus: Antifungal activity against Geotrichum candidum RCMB 052006 at 30 ug/ml after 3 to 4 days by agar well diffusion method. The format is functional. To be noted: read-out: IZ. The procedure, abridged:
as §1

Assay [5] has as its system Staphylococcus aureus. The assay can be described thus: Antibacterial activity against Staphylococcus aureus RCMB 000106 at 30 ug/ml after 24 hrs by diffusion agar technique. It counts as functional. To be noted: RCMB 000106, 24 h, read-out: IZ. Put shortly:
(§2)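 Reference antibiotic tested at 30 μg/mL, 100 μL per 6 mm well in agar diffusion on nutrient agar (pH 7.0) seeded with approx. 10^4–10^6 CFU/mL bacteria. Incubated 37 °C for 24 h. Inhibition zone beyond well diameter (mm) read by caliper in triplicate and averaged; mean ± SD.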

For assay [6], the system named is Escherichia coli. Description: Antibacterial activity against Escherichia coli RCMB 000103 at 30 ug/ml after 24 hrs by diffusion agar technique. It counts as functional. To be noted: RCMB 000103, 24 h, read-out: IZ. Put shortly: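 Agar well diffusion on nutrient agar (pH 7.0) spread with centrifuged bacterial pellets from a 24 h culture, about 10^4–10^6 CFU/mL. Wells receive 100 µL of sample in DMSO: tested samples at 10 mg/mL, standard antibiotic at 30 μg/mL, DMSO as control. Incubation is 37 °C for 24 h. Inhibition zone in mm beyond the 6 mm well is measured three times by caliper and averaged. Three runs, mean ± SD.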

Assay [7] has as its system Bacillus subtilis. Description: Antibacterial activity against Bacillus subtilis RCMB 000107 at 30 ug/ml after 24 hrs by diffusion agar technique. The format is functional. To be noted: RCMB 000107, 24 h, read-out: IZ. Put shortly: as §2
Assay [8] relates to Pseudomonas aeruginosa. Description: Antibacterial activity against Pseudomonas aeruginosa RCMB 000102 at 30 ug/ml after 24 hrs by diffusion agar technique. It counts as functional. To be noted: RCMB 000102, 24 h, read-out: IZ. Put shortly:
as §2

Assay [9] relates to Escherichia coli. The assay can be described thus: Antibacterial activity against Escherichia coli RCMB 000103 at 10 mg/ml after 24 hrs by diffusion agar technique. The format is functional. As to conditions: RCMB 000103, 24 h, read-out: IZ. The procedure, abridged:
(§3)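 Agar well diffusion: 24 h bacterial culture pellets (approx. 10^4–10^6 CFU/mL) spread on nutrient agar, pH 7.0. Wells (6 mm) loaded with 100 μL sample at 10 mg/mL in DMSO; DMSO control. Incubated 37 °C, 24 h. Inhibition zone (mm, beyond well) measured three times by caliper and averaged; three runs per strain; mean ± SD.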

The subject of assay [10] is Candida albicans. Description: Antifungal activity against Candida albicans RCMB 005002 at 10 mg/ml after 3 to 4 days by agar well diffusion method. It counts as functional. As to conditions: read-out: IZ. Put shortly: (§4)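 Patient-isolated fungi, purified by single-spore isolation, were grown 3–4 days in Sabouraud dextrose broth to about 10^5 CFU/mL. 0.1 mL was spread on Sabouraud dextrose agar. Wells were sealed at the bottom with 0.8% soft agar and loaded with 100 μL sample (10 mg/mL, DMSO); DMSO was the control. Incubated 30 °C, 3–4 days. Zone read three times by caliper and averaged; mean ± SD.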

Assay [11] deals with Pseudomonas aeruginosa. The assay can be described thus: Antibacterial activity against Pseudomonas aeruginosa RCMB 000102 at 10 mg/ml after 24 hrs by diffusion agar technique. It counts as functional. The procedure, abridged:
as §3

The test system of assay [12] is Bacillus subtilis. Description: Antibacterial activity against Bacillus subtilis RCMB 000107 at 10 mg/ml after 24 hrs by diffusion agar technique. It counts as functional. As to conditions: RCMB 000107, 24 h, read-out: IZ. The procedure, abridged:
as §3

The test system of assay [13] is Staphylococcus aureus. The assay can be described thus: Antibacterial activity against Staphylococcus aureus RCMB 000106 at 10 mg/ml after 24 hrs by diffusion agar technique. The format is functional. To be noted: RCMB 000106, 24 h, read-out: IZ. Put shortly: as §3
The test system of assay [14] is Geotrichum candidum. The assay can be described thus: Antifungal activity against Geotrichum candidum RCMB 052006 at 10 mg/ml after 3 to 4 days by agar well diffusion method. It counts as functional. To be noted: read-out: IZ. The procedure, abridged:
as §4

In assay [15] the test system is Aspergillus fumigatus. The assay can be described thus: Antifungal activity against Aspergillus fumigatus RCMB 002003 at 10 mg/ml after 3 to 4 days by agar well diffusion method. The format is functional. To be noted: read-out: IZ. The procedure, abridged: as §4
In assay [16] the test system is Syncephalastrum racemosum. The assay can be described thus: Antifungal activity against Syncephalastrum racemosum RCMB 005003 at 10 mg/ml after 3 to 4 days by agar well diffusion method. The format is functional, organism-based. The procedure, abridged:
as §4

Turning to `Clc1ccccc1C(c1ccccc1)(c1ccccc1)n1ccnc1` [CLOTRIMAZOLE], the zone of inhibition at 30 µg/mL with Aspergillus fumigatus [1] turned out to be 26 mm; in [2], 20 mm; in the assay with Candida albicans [3] it was 18 mm; in the assay with Geotrichum candidum [4], 23 mm.
In the case of `CN[C@@H]1[C@H](O[C@H]2[C@H](O[C@H]3[C@H](O)[C@@H](O)[C@H](N=C(N)N)[C@@H](O)[C@@H]3N=C(N)N)O[C@@H](C)[C@]2(O)C=O)O[C@@H](CO)[C@H](O)[C@H]1O` [STREPTOMYCIN], the zone of inhibition at 30 µg/mL stood at 25 mm in the assay on Staphylococcus aureus [5], 25 mm with Escherichia coli [6], 29 mm with Bacillus subtilis [7] and 24 mm in the assay with Pseudomonas aeruginosa [8].
With `CCC(C)n1ncn(-c2ccc(N3CCN(c4ccc(OCC5COC(Cn6cncn6)(c6ccc(Cl)cc6Cl)O5)cc4)CC3)cc2)c1=O` (centres undefined) [ITRACONAZOLE], the zone of inhibition at 30 µg/mL in the assay on Aspergillus fumigatus [1] was determined as 28 mm; in assay [2], 22 mm; in the assay with Candida albicans [3] it was 26 mm; with Geotrichum candidum [4] it was 27 mm.
With `CC1(C)S[C@@H]2[C@H](NC(=O)Cc3ccccc3)C(=O)N2[C@H]1C(=O)O` [PENICILLIN G], the zone of inhibition at 30 µg/mL came to 29.5 mm in the assay on Staphylococcus aureus [5], 33.6 mm in the assay on Escherichia coli [6], 32.6 mm in the assay with Bacillus subtilis [7] and 28.3 mm with Pseudomonas aeruginosa [8].
With `Cc1cc(C)n(N2C(=O)c3c(Br)c(Br)c(Br)c(Br)c3C2=O)c(=O)c1C#N`, the zone of inhibition at 10000 µg/mL in the assay with Escherichia coli [9] was determined as 12.6 mm; in the assay with Candida albicans [10] it was 20.2 mm; with Bacillus subtilis [12], 26.4 mm; in the assay with Staphylococcus aureus [13], 26.4 mm; with Geotrichum candidum [14], 23.5 mm; in the assay with Aspergillus fumigatus [15], 22.5 mm. Moreover, the “inhibition zone (IZ)” value (in the assay with Pseudomonas aeruginosa [11]; in [16]) was “inactive” throughout.
